# Experimental data reported in ChEMBL document CHEMBL2331439 (J Med Chem, 2013).
# What was measured:
# [1] = biological target: Serine/threonine-protein kinase MARK2 (Homo sapiens) (UniProt Q7KZI7); assay: Inhibition of recombinant MARK2 (unknown origin) at 5 uM by FRET-based Z'-LYTE assay
# Method in brief: (§1)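 Single-point panel screen at 5 μM in duplicate. ATP is at the apparent Km of each kinase, and the Z'-LYTE FRET peptide substrate is used. Each point has two control wells: a protease control for interference with development and a fluorescence control for interference with the FRET read-out. Values above 100% are treated as maximal inhibition and values below 0% as none.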
# [2] = biological target: Cyclin-dependent kinase 1/cyclin B1 (Homo sapiens) (UniProt P06493+P14635); assay: Inhibition of recombinant CDK1/cyclin B (unknown origin) at 5 uM by FRET-based Z'-LYTE assay; assay type: protein-complex assay; method in brief: as §1
# [3] = biological target: CDK9/cyclin T1 (Homo sapiens) (UniProt O60563+P50750); assay: Inhibition of recombinant CDK9/cyclin T1 (unknown origin) at 5 uM after 1 hr by FRET-based adapta assay; assay type: protein-complex assay
# Method in brief: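 After inhibitor and all reaction components are added, the reaction runs for 1 h. ADP formed by the kinase displaces an antibody-tracer complex, so reduced ADP gives a high TR-FRET signal. Inhibition is calculated against a control.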
# [4] = biological target: Phosphorylase b kinase gamma catalytic chain, liver/testis isoform (Homo sapiens) (UniProt P15735); assay: Inhibition of recombinant PHKG2 (unknown origin) at 5 uM by FRET-based Z'-LYTE assay; method in brief: as §1
# [5] = biological target: Tyrosine-protein kinase BTK (Homo sapiens) (UniProt Q06187); assay: Inhibition of recombinant BTK (unknown origin) at 5 uM by FRET-based Z'-LYTE assay; method in brief: as §1
# [6] = biological target: Receptor-type tyrosine-protein kinase FLT3 (Homo sapiens) (UniProt P36888); assay: Inhibition of recombinant FLT3 (unknown origin) at 5 uM by FRET-based Z'-LYTE assay; method in brief: as §1
# [7] = biological target: Mitogen-activated protein kinase 14 (Homo sapiens, UniProt Q16539); assay: Inhibition of recombinant MAPK14 (unknown origin) at 5 uM by cascade reaction assay
# [8] = biological target: Inhibitor of nuclear factor kappa-B kinase subunit beta (Homo sapiens) (UniProt O14920); assay: Inhibition of recombinant IKBKB (unknown origin) at 5 uM by FRET-based Z'-LYTE assay; method in brief: as §1
# [9] = biological target: Mitogen-activated protein kinase 1 (Homo sapiens, UniProt P28482); assay: Inhibition of recombinant ERK2 (unknown origin) by FRET-based Z'-LYTE assay
# [10] = biological target: Ribosomal protein S6 kinase beta-1 (Homo sapiens, UniProt P23443); assay: Inhibition of recombinant RPS6K1 (unknown origin) by FRET-based Z'-LYTE assay
# [11] = biological target: Serine/threonine-protein kinase pim-1 (Homo sapiens) (UniProt P11309); assay: Inhibition of recombinant PIM1 (unknown origin) at 5 uM by FRET-based Z'-LYTE assay; method in brief: as §1
# Sequence of Serine/threonine-protein kinase pim-1 (Homo sapiens) (P11309 whole entry, looked up): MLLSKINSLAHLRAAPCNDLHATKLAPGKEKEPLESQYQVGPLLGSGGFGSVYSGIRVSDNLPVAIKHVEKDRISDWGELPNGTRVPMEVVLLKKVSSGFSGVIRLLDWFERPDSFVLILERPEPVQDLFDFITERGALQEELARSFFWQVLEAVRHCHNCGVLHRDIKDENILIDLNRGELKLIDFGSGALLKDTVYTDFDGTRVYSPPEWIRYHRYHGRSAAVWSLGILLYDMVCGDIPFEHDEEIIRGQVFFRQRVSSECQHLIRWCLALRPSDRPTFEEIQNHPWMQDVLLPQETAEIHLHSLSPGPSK
# Sequence of Phosphorylase b kinase gamma catalytic chain, liver/testis isoform (Homo sapiens) (P15735 whole entry, canonical isoform): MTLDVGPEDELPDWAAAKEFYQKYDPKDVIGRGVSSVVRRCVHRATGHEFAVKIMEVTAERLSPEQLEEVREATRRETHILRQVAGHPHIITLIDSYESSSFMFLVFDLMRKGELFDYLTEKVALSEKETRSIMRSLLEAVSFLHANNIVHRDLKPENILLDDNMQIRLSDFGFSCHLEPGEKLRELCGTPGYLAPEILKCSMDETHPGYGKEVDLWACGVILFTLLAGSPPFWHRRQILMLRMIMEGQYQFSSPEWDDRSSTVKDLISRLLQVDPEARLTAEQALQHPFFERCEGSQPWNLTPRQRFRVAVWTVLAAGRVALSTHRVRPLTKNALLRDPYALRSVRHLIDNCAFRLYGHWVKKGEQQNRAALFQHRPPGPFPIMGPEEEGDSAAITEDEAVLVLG
# Sequence of Cyclin-dependent kinase 1/cyclin B1 (Homo sapiens) (P06493 whole entry, looked up): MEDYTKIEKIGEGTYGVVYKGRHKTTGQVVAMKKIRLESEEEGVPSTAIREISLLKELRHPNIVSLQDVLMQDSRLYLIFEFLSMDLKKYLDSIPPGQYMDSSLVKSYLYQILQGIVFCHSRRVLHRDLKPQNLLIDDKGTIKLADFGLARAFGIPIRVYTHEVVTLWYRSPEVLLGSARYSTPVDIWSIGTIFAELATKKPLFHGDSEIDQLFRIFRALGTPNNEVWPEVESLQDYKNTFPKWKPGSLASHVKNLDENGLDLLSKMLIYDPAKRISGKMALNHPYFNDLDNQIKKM
# Sequence of Cyclin-dependent kinase 1/cyclin B1 (Homo sapiens) (P14635 whole entry, looked up): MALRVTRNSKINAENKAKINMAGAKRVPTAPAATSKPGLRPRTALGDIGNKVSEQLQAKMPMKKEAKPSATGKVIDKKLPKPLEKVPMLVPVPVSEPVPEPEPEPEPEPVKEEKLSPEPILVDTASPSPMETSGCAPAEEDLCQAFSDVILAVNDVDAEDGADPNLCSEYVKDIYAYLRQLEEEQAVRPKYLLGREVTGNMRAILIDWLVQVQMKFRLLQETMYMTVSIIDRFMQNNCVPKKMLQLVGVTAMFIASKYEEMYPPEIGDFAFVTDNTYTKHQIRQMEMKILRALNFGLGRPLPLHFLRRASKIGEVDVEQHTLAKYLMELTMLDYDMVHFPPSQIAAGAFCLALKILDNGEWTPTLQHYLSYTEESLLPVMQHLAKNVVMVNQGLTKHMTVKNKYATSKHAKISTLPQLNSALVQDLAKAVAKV
# Sequence of Receptor-type tyrosine-protein kinase FLT3 (Homo sapiens) (P36888 whole entry): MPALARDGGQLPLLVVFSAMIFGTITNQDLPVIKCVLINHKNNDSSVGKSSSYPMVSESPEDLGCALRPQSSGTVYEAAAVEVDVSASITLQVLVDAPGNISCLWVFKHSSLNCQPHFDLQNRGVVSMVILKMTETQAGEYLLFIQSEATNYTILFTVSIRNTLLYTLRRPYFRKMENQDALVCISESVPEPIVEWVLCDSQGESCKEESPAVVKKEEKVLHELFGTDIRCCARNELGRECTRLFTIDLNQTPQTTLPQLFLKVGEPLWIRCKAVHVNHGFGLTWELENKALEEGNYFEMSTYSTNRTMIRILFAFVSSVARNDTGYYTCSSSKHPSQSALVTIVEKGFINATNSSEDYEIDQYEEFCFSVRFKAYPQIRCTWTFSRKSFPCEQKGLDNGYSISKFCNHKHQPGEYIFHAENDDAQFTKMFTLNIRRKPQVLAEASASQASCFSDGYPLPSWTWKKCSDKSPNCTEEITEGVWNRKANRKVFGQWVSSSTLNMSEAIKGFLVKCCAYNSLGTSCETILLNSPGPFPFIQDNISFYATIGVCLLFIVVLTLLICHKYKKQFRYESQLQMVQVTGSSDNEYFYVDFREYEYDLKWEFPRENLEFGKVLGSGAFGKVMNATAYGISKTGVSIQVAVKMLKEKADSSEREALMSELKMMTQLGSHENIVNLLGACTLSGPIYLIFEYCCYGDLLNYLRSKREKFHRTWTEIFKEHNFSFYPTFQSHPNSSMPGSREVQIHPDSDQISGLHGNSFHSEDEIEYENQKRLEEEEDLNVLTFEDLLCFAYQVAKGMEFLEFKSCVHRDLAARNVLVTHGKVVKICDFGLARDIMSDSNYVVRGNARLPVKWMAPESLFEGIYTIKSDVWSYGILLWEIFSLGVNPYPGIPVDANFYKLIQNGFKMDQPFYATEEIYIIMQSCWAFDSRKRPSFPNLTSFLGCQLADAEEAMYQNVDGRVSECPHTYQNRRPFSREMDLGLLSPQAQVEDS
# Sequence of Ribosomal protein S6 kinase beta-1 (P23443 whole entry): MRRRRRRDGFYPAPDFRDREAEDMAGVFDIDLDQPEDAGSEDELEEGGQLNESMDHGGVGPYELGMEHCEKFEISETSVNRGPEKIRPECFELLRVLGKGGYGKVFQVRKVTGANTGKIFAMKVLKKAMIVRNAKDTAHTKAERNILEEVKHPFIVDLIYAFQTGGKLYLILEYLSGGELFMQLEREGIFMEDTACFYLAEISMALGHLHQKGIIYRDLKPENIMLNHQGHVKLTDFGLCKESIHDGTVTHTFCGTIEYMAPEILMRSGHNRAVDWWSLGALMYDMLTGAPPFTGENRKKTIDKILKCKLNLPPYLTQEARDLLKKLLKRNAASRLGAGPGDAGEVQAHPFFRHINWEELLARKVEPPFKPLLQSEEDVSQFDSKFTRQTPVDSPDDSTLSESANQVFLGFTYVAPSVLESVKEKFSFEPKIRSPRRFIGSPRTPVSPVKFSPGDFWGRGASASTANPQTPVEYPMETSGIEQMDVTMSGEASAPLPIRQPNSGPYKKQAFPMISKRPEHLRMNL
# Sequence of Serine/threonine-protein kinase MARK2 (Homo sapiens) (Q7KZI7 whole entry): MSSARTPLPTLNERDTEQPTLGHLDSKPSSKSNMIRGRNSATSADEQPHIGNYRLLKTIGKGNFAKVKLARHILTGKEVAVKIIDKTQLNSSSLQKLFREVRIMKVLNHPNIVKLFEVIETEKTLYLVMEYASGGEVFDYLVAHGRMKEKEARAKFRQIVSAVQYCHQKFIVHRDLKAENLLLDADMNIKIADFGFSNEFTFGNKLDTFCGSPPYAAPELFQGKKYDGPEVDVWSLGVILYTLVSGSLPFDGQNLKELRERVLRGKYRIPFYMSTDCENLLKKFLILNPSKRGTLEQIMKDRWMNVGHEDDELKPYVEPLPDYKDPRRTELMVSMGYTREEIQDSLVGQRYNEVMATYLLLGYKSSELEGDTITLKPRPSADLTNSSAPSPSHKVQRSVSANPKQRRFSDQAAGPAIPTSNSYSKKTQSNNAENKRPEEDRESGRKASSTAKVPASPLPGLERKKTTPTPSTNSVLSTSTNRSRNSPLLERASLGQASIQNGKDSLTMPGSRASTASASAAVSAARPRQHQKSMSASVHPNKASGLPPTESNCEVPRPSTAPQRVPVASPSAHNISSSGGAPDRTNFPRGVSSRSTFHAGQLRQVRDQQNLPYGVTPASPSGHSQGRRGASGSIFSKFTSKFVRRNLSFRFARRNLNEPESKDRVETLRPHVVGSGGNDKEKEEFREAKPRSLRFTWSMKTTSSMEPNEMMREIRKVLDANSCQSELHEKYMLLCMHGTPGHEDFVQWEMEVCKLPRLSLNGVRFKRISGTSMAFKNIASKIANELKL
# Sequence of Tyrosine-protein kinase BTK (Homo sapiens) (Q06187 whole entry): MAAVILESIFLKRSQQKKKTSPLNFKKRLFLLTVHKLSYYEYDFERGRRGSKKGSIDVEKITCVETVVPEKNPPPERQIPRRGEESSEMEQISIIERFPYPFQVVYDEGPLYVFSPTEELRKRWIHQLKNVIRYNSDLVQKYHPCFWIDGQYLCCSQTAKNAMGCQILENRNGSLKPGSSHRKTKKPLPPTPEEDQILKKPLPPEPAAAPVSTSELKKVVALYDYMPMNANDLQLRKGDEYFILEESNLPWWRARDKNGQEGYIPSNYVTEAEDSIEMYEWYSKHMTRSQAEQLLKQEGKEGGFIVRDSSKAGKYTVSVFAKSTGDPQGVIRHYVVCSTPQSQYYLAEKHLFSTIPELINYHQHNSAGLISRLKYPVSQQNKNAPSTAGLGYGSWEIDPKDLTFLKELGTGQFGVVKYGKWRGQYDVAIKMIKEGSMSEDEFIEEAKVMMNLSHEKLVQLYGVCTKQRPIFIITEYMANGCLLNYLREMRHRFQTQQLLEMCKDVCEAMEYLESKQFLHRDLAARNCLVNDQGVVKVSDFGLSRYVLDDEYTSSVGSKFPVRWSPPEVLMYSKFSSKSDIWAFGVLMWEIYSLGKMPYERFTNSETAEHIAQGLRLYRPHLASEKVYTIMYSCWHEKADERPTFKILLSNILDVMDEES
# Sequence of Mitogen-activated protein kinase 1 (P28482 whole entry): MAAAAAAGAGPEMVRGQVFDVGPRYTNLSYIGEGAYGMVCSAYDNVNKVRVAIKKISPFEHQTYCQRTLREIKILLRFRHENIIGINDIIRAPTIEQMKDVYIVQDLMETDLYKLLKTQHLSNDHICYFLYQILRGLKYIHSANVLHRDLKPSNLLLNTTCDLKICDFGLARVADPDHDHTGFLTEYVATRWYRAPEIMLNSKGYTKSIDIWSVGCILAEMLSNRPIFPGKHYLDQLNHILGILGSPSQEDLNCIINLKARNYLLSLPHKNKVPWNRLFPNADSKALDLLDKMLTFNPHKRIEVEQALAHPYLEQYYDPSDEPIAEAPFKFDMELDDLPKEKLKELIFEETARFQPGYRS
smiles,measurement,setting,value
O=C1/C(=C/c2ccccn2)CNC/C1=C\c1ccccn1,inhibition,[1],22%
same,inhibition,[2],24%
same,inhibition,[3],26%
same,inhibition,[4],37%
same,inhibition,[5],44%
same,inhibition,[6],69%
same,inhibition,[7],104%
same,inhibition,[8],107%
same,IC50,[9],4 µM
same,IC50,[10],1400 nM
same,inhibition,[11],10%
